Screening results as filed in PubChem.
Hits are enriched below; roughly 3.7% of the tested compounds scored in any of these assays.
KCNQ1 pot – potentiates or activates the human KCNQ1 potassium channel | P51787 | CHO-K1 KCNQ1, thallium flux FluxOR fluorescence; hits give high values | B-score at 10 µM | actives 0.35% (n = 310,000) | AID 2648;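 active = fluorescence ratio B-score, a plate-corrected score, at least three library SD, with initial intensity B-score within 5 SD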
Target sequence (P51787 whole entry, looked up): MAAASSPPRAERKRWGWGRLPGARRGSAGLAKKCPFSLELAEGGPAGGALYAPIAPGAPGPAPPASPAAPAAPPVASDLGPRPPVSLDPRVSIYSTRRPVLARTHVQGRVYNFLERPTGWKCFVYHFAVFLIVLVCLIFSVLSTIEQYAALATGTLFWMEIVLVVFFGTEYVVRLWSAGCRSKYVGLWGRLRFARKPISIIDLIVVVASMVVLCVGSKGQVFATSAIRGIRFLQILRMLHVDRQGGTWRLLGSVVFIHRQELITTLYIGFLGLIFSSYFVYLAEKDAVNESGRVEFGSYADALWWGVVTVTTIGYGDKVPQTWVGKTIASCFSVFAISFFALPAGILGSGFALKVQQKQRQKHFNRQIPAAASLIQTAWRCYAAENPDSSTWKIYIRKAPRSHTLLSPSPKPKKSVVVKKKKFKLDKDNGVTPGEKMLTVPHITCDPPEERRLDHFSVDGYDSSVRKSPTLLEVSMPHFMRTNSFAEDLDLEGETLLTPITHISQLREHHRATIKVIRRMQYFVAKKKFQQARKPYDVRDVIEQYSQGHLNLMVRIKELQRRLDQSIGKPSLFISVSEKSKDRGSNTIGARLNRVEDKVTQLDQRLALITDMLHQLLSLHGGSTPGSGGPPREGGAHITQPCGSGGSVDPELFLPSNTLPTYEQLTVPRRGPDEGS
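assay system = CHO-K1 cells stably expressing KCNQ1 | medium = assay buffer, equal DMSO in all wells | timing = 37 °C overnight plating, 90-min dark dye load, 20-min compound pretreatment | measured by = kinetic FluxOR thallium fluorescence, 10-s 1-Hz baseline, 110-s post-stimulus read | measure = fluorescence change relative to baseline, converted to B score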
KCNK9 block – inhibitors of human KCNK9 two-pore domain potassium channel; Q9NPC2; HEK293 KCNK9, FluxOR thallium flux fluorescence; hits give low values; B-score at 10 µM; actives 1.2% (n = 310,000); AID 488922;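 active = ratio B-score over 3 SD below the library mean, with starting fluorescence within 5 SD of its mean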;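 note: negative B-score means less thallium flux so channel inhibition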
KCNQ1 block – human KCNQ1 channel inhibition; actives 1.3% (n = 310,000); B-score at 10 µM; AID 2642; P51787; CHO-K1 KCNQ1, FluxOR thallium flux fluorescence; hits give high values;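 active = compounds whose thallium flux B-score, printed positive for inhibition, exceeds three library SD while starting fluorescence stays within three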;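 note: channel opened by potassium depolarization with thallium stimulus after 20 min compound exposure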
Kir21 block – inhibitors of mouse Kir2.1 inward-rectifier potassium channel; actives 0.85% (n = 310,000); HEK293-Kir2.1, FluxOR thallium flux fluorescence; hits give low values; AID 1672; B-score at 10 µM;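 active = fluorescence ratio B-score at or below minus 3 SD of library scores, with starting-brightness B-score within 2 SD, cut at about -4.2 in these data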;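 note: channel flux triggered by added potassium and thallium sulfate stimulus; B-score of peak minus minimum fluorescence over baseline after thallium stimulus; more negative B-score means stronger Kir2.1 block with less thallium influx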
hERG protect – compounds protecting human hERG from proarrhythmic drug block. Q12809. CHO-hERG, FluxOR thallium flux, dofetilide IC70 present. activation (rescue from dofetilide block), less the hit threshold, % at 10 µM. actives 0.51% (n = 310,000). AID 1511;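 active = activation above the mean of controls blocked by dofetilide plus 5 SD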;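 note: thallium influx through hERG after potassium depolarization seen as dye fluorescence rise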
KCNK3 block – human KCNK3 channel inhibition, primary screen. O14649. CHO-KCNK3 thallium flux, FluxOR fluorescence; hits give low values. B-score at 10 µM. actives 0.84% (n = 340,000);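 active = B-score under library mean minus 4 SD, starting fluorescence ratio at most library mean plus 5 SD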;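 note: more negative B-score means stronger inhibition of thallium flux through KCNK3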
Starred values were filed as active, the others as inactive; i = inactive; x = not tested or not shown.

SMILES	KCNQ1 pot	KCNK9 block	KCNQ1 block	Kir21 block	hERG protect	KCNK3 block
O=C(O)C1CCN(S(=O)(=O)c2ccc(N3CCOCC3)c([N+](=O)[O-])c2)CC1	i	i	i	0.76	-1	i
O=C(CC(c1ccccc1)c1ccccc1)Nc1ncn[nH]1	24*	i	i	-1	-2	i
Oc1oc(-c2ccccc2)nc1/C=N/c1nccs1	12*	i	i	-1.4	0	i
Cc1cc(-n2c(C)cc(C(=O)CSc3ncnc4ccccc34)c2C)no1	i	i	6*	0.84	-19	i
O=C(OCC(=O)N1CCOCC1)c1cc(F)c(F)cc1Cl	i	i	i	1.9	-16	i
CCCc1nc2ccccc2c(C(=O)OC(C)C(=O)NCc2ccc3c(c2)OCO3)c1CC (stereo unspecified)	i	i	i	-1.1	-13	i
CC(C)Oc1ccc(CNC(=O)CC(c2ccccc2)c2cc(Cl)ccc2O)cc1 (stereo unspecified)	i	-7.3*	7*	0.16	-13	i
O=C(Nc1ccc(S(=O)(=O)NC2=NCCCCC2)cc1)C1COc2ccccc2O1 (stereo unspecified)	i	i	i	-0.21	-4	i
CN(c1ccc(O)cc1)S(=O)(=O)c1ccc2ccccc2c1	i	i	i	-5.9*	-12	i
COc1c(-c2ccccc2)oc2c(ccc3occc32)c1=O	x	x	x	x	x	i
Fc1ccc(CN2CCCN(Cc3nc(-c4ccc5c(c4)OCO5)no3)CC2)cc1	i	i	i	-6.8*	-12	i
Cc1c(C)c2ccc(OCC(=O)NC3CCN(Cc4ccccc4)CC3)cc2oc1=O	i	i	i	-0.02	-14	i
CC(OC(=O)Cc1ccc(Cl)cc1)C(=O)NCCC1=CCCCC1 (stereo unspecified)	i	i	i	-1.1	-3	i
CNCCC(Oc1ccc(C(F)(F)F)cc1)c1ccccc1 (stereo unspecified)	i	i	i	-2.6	x	i
CCN(CC)S(=O)(=O)c1cc(NC(=O)CSCc2c(C)noc2C)ccc1C	x	x	x	x	x	-10*
CCCn1nc(NC(=O)c2cccs2)c2cc3cc(C)ccc3nc21	i	-7.1*	i	0.46	-19	i
O=C(Nc1cccc(Cl)c1)Nc1cccc(Cl)c1	i	i	i	0.3	-8	i
CCCc1nc2sc3c(c2c(=O)n1NC(=O)c1ccco1)CC(C)(C)OC3	i	i	i	0.17	-11	i
Cc1ccc(S(=O)(=O)Nc2cccnc2Oc2ccc(Cl)cc2)cc1	i	i	i	-5*	-11	i
O=c1cc(CN2CCN(CCO)CC2)c2cc3c(cc2o1)CCC3	i	i	i	-1.3	-13	i
O=C1N[C@@H](Cc2cn(S(=O)(=O)c3c(F)c(F)c(F)c(F)c3F)c3ccccc23)C(=O)N[C@H]1Cc1ccccc1	i	i	i	-0.64	-4	x
N#C/C(=C\c1ccc(-c2ccccc2[N+](=O)[O-])o1)C(=O)Nc1nc(-c2cccs2)cs1	i	i	i	0.27	12*	i
Cc1c(C)n(C)c2ccc(C(=O)NCCCN3CCN(c4ccc(F)cc4)CC3)cc12	i	i	i	-4.2*	-16	i
N=C1/C(=C/c2coc3ccccc3c2=O)C(=O)N=C2SC(c3ccco3)=NN12	i	i	7*	-12	-26	i
O=C(c1cccs1)c1ccc(-c2cccs2)s1	i	-6.8*	i	-3.7	-6	i
SMILES	KCNQ1 pot	KCNK9 block	KCNQ1 block	Kir21 block	hERG protect	KCNK3 block
COc1cc(C2C=C(c3cccs3)Nc3ncnn32)cc(OC)c1OC (stereo unspecified)	x	x	x	x	x	i
CCCn1nnnc1SCC(=O)Nc1nnc(CC)s1	i	i	i	1.4	17*	i
OCCN1CCN(CC/C=C2/c3ccccc3Sc3ccc(C(F)(F)F)cc32)CC1	i	i	i	-5.4*	-19	i
O=C(Nc1cc(-c2ccccc2)sc1C(=O)O)c1cccc(F)c1	i	i	6*	0.67	-11	i
Cc1cc(NS(=O)(=O)c2ccc(Nc3nc(-c4sc(NC(=O)c5ccccc5)nc4C)cs3)cc2)no1	i	i	7*	-4.3*	-16	x
O=c1oc2ccc(C#CC3(O)CCCCC3)cc2cc1-n1cc(C2(O)CCCCC2)nn1	x	x	x	x	x	i
O=C1C2=C(CCCC2)C(=O)N1c1cccc(OCCBr)c1	i	i	i	0	-8	i
CCN(Cc1ccccc1)c1ccc(/C=N/N=C(N)N)cc1	i	i	i	-14*	-41	i
CCSC1(SCC)N=C(N)C2(C#N)C(c3ccc(F)cc3)C12C#N (stereo unspecified)	i	i	i	-4.7*	-7	i
OC(CNCCc1ccc(C(F)(F)F)cc1)COc1cccc2ccccc12 (stereo unspecified)	i	i	i	-8*	5.3*	i
O=C(Cn1cnc2ccccc21)c1ccccc1	i	i	i	0	5.0*	i
COc1ccc(C(=O)Nn2c(SCC(=O)c3ccccc3)nc3ccccc3c2=O)cc1	i	i	i	-0.07	-20	i
COC(=O)CN(c1ccc(F)cc1)S(=O)(=O)c1ccccc1	i	i	i	-3.6	-5	i
COc1ccc2ccccc2c1C1CC(=O)N2CN(Cc3ccco3)CSC2=C1C#N (stereo unspecified)	i	i	7*	0.08	-6	i
O=C(N/N=C/c1coc2ccccc2c1=O)c1cccc([N+](=O)[O-])c1	i	i	7*	-1.2	-8	i
CCOc1cnn(Cc2ccccc2)c(=O)c1SCc1ccccc1	i	i	i	-3.8	-5	i
Cc1ccc(C)c(Oc2cc(NC(=O)CCCn3nc(C)c([N+](=O)[O-])c3C)cc([N+](=O)[O-])c2)c1	i	-7.7*	i	0.8	-1	i
Cc1ccccc1-c1nnc(SCC(=O)NC2CCCCC2)o1	i	i	i	0.09	-4	i
COc1ccc(C(OCC(O)CN(C)C2CCCCC2)c2ccc(OC)cc2)cc1 (stereo unspecified)	i	i	i	-2.4	-11	i
CCOC(=O)c1sc(NC(=S)NC(=O)c2ccco2)nc1C	9*	i	i	1.3	8.9*	i
Cc1ccc(S(=O)(=O)N2CCCC2C(=O)NCc2ccc3c(c2)OCO3)cc1 (stereo unspecified)	i	i	i	0.12	9.9*	i
O=C1c2ccc(Br)cc2C(=O)N1c1ccc(Cl)cn1	i	i	i	1.9	-13	i
CCC1CCCCN1CCCNC(=O)C1CCN(Cc2nc(-c3ccc(Cl)cc3)oc2C)CC1 (stereo unspecified)	i	i	i	-1.2	-9	i
